Experimental data: ChEMBL document CHEMBL5647686, “B cell receptor-induced phosphorylation of Pyk2 and focal adhesion kinase involves integrins and the Rap GTPases and is required for B cell spreading” (J Biol Chem, 2009)
The source made the active and inactive calls. The rule behind the calls is not given here.

How the values were obtained:
[1] = test system: A20; test: Inhibition of LFA-1 Ab-induced B-cell spreading in mouse A20 cells plated on anti-LFA-1 Ab coated plates at 2.5 uM for 1 to 3 hrs by immunofluorescence assay; type: functional, cell-based; conditions: time 1-3 hrs
In short: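 A20 B lymphoma cells pretreated 45 min with DMSO or 2.5 μm inhibitor, then added to wells coated overnight at 4 °C with 2.63 μg/cm² rat anti-mouse LFA-1 mAb and blocked with 2% BSA/PBS. Incubated at 37 °C in RPMI 1640 with 2% FCS for 1 or 3 h. Cells scored as spread when phase dark, elongated or irregular with membrane processes. Percentage of adherent cells spread; mean ± S.E., >150 cells per experiment, three experiments; one-tailed paired t test vs DMSO.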

[2] = molecular target: Protein-tyrosine kinase 2-beta (Mus musculus) (UniProt Q9QVP9); test: Inhibition of anti-Ig-induced tyrosine phosphorylation of Pyk2 in mouse A20 cells at 0.15 to 5 uM incubated for 45 mins before being stimulated with anti-IgG for 20 mins by immunoblotting; type: cell-based; conditions: dose 0.15-5 µM, time 65.0 min
Protein-tyrosine kinase 2-beta (Mus musculus), sequence (Q9QVP9 whole entry, looked up): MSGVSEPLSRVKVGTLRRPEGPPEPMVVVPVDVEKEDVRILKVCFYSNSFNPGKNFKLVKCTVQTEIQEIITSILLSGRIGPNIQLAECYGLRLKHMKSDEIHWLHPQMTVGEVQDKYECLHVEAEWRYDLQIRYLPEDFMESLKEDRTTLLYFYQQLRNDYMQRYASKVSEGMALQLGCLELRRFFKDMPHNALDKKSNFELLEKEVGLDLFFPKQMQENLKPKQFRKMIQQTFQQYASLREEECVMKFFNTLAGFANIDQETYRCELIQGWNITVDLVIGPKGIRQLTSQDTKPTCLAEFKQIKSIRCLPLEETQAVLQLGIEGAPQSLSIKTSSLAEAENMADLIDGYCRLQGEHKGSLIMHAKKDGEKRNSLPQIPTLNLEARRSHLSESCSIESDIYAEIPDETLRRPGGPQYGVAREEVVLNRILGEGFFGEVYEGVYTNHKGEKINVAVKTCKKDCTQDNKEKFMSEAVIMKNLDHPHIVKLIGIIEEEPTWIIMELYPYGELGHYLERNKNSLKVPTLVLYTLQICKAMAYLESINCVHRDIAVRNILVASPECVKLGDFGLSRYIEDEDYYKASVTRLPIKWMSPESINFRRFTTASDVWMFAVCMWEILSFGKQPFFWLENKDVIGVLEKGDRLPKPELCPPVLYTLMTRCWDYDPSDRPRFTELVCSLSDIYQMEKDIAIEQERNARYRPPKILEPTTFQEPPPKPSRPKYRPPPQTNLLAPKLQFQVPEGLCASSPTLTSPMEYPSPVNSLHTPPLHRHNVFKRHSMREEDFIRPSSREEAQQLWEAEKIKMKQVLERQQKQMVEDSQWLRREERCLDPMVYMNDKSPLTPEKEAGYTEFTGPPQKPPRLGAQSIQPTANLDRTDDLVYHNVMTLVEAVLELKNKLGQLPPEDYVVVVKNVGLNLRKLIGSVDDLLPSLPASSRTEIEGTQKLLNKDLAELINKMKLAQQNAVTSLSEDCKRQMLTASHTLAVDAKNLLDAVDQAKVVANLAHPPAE
In short: (§1)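 A20 cells held in suspension in modified HEPES-buffered saline were treated with inhibitor at graded concentrations or DMSO for 45 min, then stimulated with 20 μg/ml anti-IgG for 20 min. Unstimulated controls were kept 45 min plus 20 min without stimulus. Cold lysis buffer was added, and lysates cleared. Pyk2 immunoprecipitates were blotted with 4G10 anti-Tyr(P) and reprobed for Pyk2. Whole lysates were blotted with 4G10 for total phosphotyrosine and for phospho-Erk.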

[3] = test system: A20; test: Inhibition of anti-Ig-induced tyrosine phosphorylation of FAK in mouse A20 cells plated on collagen/fibronectin ECM conditions at 0.15 to 5 uM incubated for 45 mins before being stimulated with anti-IgG for 20 mins by immunoblotting; type: cell-based; conditions: dose 0.15-5 µM, time 65.0 min
[4] = test system: A20; test: Inhibition of anti-IgG-induced B-cell spreading in mouse A20 cells plated on fibronectin assessed as reduction in number of A20 cells that developed an elongated and spread morphology at 2.5 uM for 1 to 4 hrs by immunofluorescence assay; type: functional, cell-based; conditions: time 1-4 hrs
In short: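 A20 cells pretreated 45 min with DMSO or 2.5 μm inhibitor in RPMI 1640 with 2% FCS, plated at 37 °C on wells coated with 2.63 μg/cm² fibronectin (BSA-blocked), and stimulated with 10 μg/ml soluble anti-IgG for 1, 2 or 4 h. Phase-dark cells with elongated or irregular shape counted as spread. Percentage of adherent cells; >150 cells counted per experiment, three experiments; one-tailed paired t test.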

[5] = test system: A20; test: Inhibition of anti-Ig-induced SRC dependent overall protein tyrosine phosphorylation in mouse A20 cells under suspension conditions at 0.15 to 5 uM incubated for 45 mins before being stimulated with anti-IgG for 20 mins by immunoblotting; type: cell-based; conditions: dose 0.15-5 µM, time 65.0 min; in short: as §1
[6] = molecular target: Tyrosine-protein kinase SYK (Mus musculus) (UniProt P48025); test: Inhibition of anti-Ig-induced SYK dependent overall protein tyrosine phosphorylation in mouse A20 cells under suspension conditions at 0.15 to 5 uM incubated for 45 mins before being stimulated with anti-IgG for 20 mins by immunoblotting; type: cell-based; conditions: dose 0.15-5 µM, time 65.0 min; in short: as §1
Tyrosine-protein kinase SYK (Mus musculus), sequence (P48025 whole entry, looked up): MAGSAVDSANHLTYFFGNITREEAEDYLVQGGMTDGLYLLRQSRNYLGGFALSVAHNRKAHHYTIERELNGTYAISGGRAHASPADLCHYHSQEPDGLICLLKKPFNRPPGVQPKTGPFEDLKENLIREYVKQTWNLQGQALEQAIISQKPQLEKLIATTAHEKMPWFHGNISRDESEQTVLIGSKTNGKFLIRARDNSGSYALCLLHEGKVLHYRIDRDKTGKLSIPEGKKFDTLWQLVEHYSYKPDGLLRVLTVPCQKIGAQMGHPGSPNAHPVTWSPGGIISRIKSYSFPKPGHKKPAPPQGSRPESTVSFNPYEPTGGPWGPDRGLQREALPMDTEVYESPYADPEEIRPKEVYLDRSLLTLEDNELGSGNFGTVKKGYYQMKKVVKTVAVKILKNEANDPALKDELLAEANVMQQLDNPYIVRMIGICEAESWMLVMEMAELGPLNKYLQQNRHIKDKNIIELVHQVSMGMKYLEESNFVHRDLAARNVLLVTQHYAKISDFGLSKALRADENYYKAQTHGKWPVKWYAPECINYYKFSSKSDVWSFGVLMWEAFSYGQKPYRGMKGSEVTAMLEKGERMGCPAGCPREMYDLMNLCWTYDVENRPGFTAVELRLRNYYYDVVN

[7] = molecular target: Protein-tyrosine kinase 2-beta (Mus musculus) (UniProt Q9QVP9); test: Inhibition of anti-Ig-induced tyrosine phosphorylation of Pyk2 in mouse A20 cells plated on collagen/fibronectin ECM at 0.15 to 5 uM incubated for 45 mins before being stimulated with anti-IgG for 20 mins by immunoblotting; type: cell-based; conditions: dose 0.15-5 µM, time 65.0 min
[8] = test system: A20; test: Inhibition of anti-Ig-induced tyrosine phosphorylation of ERK in mouse A20 cells under suspension conditions at 0.15 to 5 uM incubated for 45 mins before being stimulated with anti-IgG for 20 mins by immunoblotting; type: cell-based; conditions: dose 0.15-5 µM, time 65.0 min; in short: as §1
[9] = Toxicity in mouse A20 cells by 7-amino-actinomycin D staining; type: cell-based
[10] = molecular target: Protein-tyrosine kinase 2-beta (Mus musculus) (UniProt Q9QVP9); test: Inhibition of […] tyrosine phosphorylation of Pyk2 in mouse A20 cells induced by clustering LFA-1 with plate-bound Abs at 2.5 to 5 uM incubated for 45 mins before being stimulated with anti-LFA-1 Abs for 30 mins by immunoblotting; type: cell-based; conditions: dose 2.5-5 µM, time 75.0 min
In short: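 A20 cells pretreated 45 min with inhibitor or DMSO were added for 30 min to wells coated with 2.63 μg/cm² anti-LFA-1 Abs. Lysates were cleared, and Pyk2 or FAK immunoprecipitates were blotted with 4G10 anti-Tyr(P).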

With `CN(c1ccccc1CNc1nc(Nc2ccc3c(c2)CC(=O)N3)ncc1C(F)(F)F)S(C)(=O)=O` the inhibition [1] was “Active”, the inhibition [2] was “Active” and the inhibition [3] was “Active”. The inhibition [4] was “Active”, the inhibition [5] was “inactive” and the inhibition [6] was “inactive”. For the same compound, the inhibition [7] was “Active”, the inhibition [8] was “inactive” and the Activity [9] was “Non-Toxic”. The inhibition [10] was “Active”.
